Screening results (PubChem)
MPTP inh = mitochondrial permeability transition pore inhibitors, primary screen, biochemical, isolated mouse mitochondria, absorbance; 360,000 compounds, 1.4% hits; AID 602449, 2012; Ca2+ swelling absorbance, 30 min; inhibition, % at 10 µM;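 active = inhibition of 50% or more, scaled per plate between neutral and stimulator controls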
Hep lipid drop = inhibitors of hepatocyte lipid droplet formation, primary screen, imaging, high-throughput imaging, BODIPY stain. AML12 mouse hepatocytes, oleate lipid droplets. inhibition, % at 6.5 µM. 240,000 compounds, 0.4% hits. AID 1656, 2009;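 active = lipid droplet intensity inhibited by at least 50%, with more than 500 cells counted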
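Assay system: AML12 hepatocytes (mouse); Probe or stimulus: oleic acid at 100 µM to induce lipid droplet formation; Dosing: compound at 6.5 µM only; Schedule: compound with oleate, overnight; Detection: fluorescence imaging, 20x objective, two fields per well; Measure: % inhibition of lipid droplet signal.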
T cruzi repl = inhibitors of intracellular T. cruzi growth, primary screen, luminescence, NIH3T3 host cells; T. cruzi beta-gal in NIH3T3, 90 h; inhibition, % (test concentration not listed); 300,000 compounds, 1.4% hits;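 active = mean inhibition across valid replicates above about 55%, limit read from the data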;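 note: signal also drops with host cell toxicity which is not excluded here; higher percent means less beta-gal luminescence so fewer parasites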
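Read-out: Parasite load inhibition, % | Test system: Mouse NIH/3T3 fibroblasts infected with β-gal-expressing T. cruzi Tulahuen C4 | Amount: 5,000 cells/well | Medium: DMEM, 2% fetal bovine serum | Signal: GalScreen β-gal luminescence, detergent lysis, 60 min | Timing: 3 h attach, ≥90 h co-culture | Also added: Tulahuen C4 trypomastigotes, 5000/well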
Redox H2O2 prof = compounds producing H2O2 with reducing agent – biochemical, NIH compound library profiling, artefact control for MLSCN library redox annotation, primary screen; 200,000 compounds, 0.03% hits; activation, % at 10 µM; DTT-dependent redox cycling H2O2, phenol red/HRP absorbance; 100% = 100 µM peroxide control, 0% = buffer; AID 878, 2007;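 active = activation of at least 50% relative to the plate's high and low controls in the primary single-dose screen; inactive = activation below 50%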;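 note: compound incubated with DTT at 0.8 mM final as the reducing agent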
L major viab = Leishmania major promastigote growth inhibition, primary screen; inhibition, % at 10 µM; Leishmania major promastigotes, resazurin fluorescence viability; 200,000 compounds, 9% hits; in the data active = inhibition above about 50%;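 note: promastigotes grown with compound for 44 hours at 28 °C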
Numbers stand for hits; i = inactive; nt = no result given. Many of the other results were omitted from the sample, so hits are more common in it than they were.

SMILES	MPTP inh	Hep lipid drop	T cruzi repl	Redox H2O2 prof	L major viab
Cc1cc(C(=O)CN2CCC(C)CC2)c(C)n1-c1ccccc1F	i	i	57.1	i	i
COc1cccc(/C=N/NC(=O)C(=O)Nc2ccccc2OC(F)(F)C(F)F)c1	i	i	i	i	i
CC(=O)Nc1ccc(S(=O)(=O)NNC(=S)NCc2ccco2)cc1	i	i	i	nt	nt
Cc1ccccc1NC(=O)NC1(C(=O)NCc2ccco2)CCCCC1	i	i	i	nt	nt
CSCCC(NC(=O)c1ccc(Cl)cc1)C(=O)OCC(C)=O (stereo unspecified)	i	i	i	i	i
O=C(N/N=C/c1ccco1)/C(=C/c1cccc([N+](=O)[O-])c1)NC(=O)c1ccccc1	i	nt	i	i	i
COc1ccccc1NC(=S)N(Cc1cccnc1)Cc1ccccc1Cl	i	i	i	i	77.0
Cn1c(=O)n(Cc2ccccc2)c(=O)c2c1nc1n2CCCN1CCc1ccccc1	i	nt	i	i	100.4
Cc1ccc2c(c1)c(C)c(C)n2CC(O)CN1CCCCC1C (stereo unspecified)	i	nt	i	i	i
Cc1ccc2nc(-c3ccc(NS(=O)(=O)c4ccccc4)cc3)sc2c1	i	i	i	i	i
COc1ccc(OC)c(/C=N/N=C2\SCC(=O)N2Cc2ccco2)c1	i	i	i	i	i
CCC(=O)N1CCc2cc(S(=O)(=O)N3CCc4ccccc4C3)ccc21	i	i	i	i	i
NNc1ncnc2scc(-c3ccc(Cl)cc3)c12	i	i	i	i	68.3
CS(=O)(=O)N1CCc2cc(-c3csc(NC(=O)C(c4ccccc4)c4ccccc4)n3)ccc21	i	i	61	i	94
COc1cc(O)cc2c1[C@@H]1Oc3c(ccc(O)c3CC=C(C)C)[C@@H]1CO2	i	nt	i	nt	nt
N=c1c2c(ncn1Cc1ccco1)Oc1c(ccc3ccccc13)C2c1ccccc1 (stereo unspecified)	i	i	i	i	57
COc1ccc(N(CCCN2C(=O)c3cccc4cccc(c34)C2=O)C(=O)c2ccncc2)cc1	i	i	55	i	69
O=C(Nc1cccc(S(=O)(=O)N2CCCC2)c1)c1ccc2c(=O)n3c(nc2c1)CCCCC3	i	i	i	i	82.4
O=[N+]([O-])c1ccc(NCCCNS(=O)(=O)c2ccccc2)c(Cl)c1	i	i	i	i	64
COc1ccc(C(=O)N/C(=C\c2cn(S(=O)(=O)N(C)C)c3ccccc23)C(=O)N2CCOCC2)cc1	i	i	i	nt	nt
Oc1cc2ccccc2nc1-c1ccccc1Cl	i	i	i	nt	nt
CC(Oc1ccccc1)C(=O)Nc1nc(-c2ccccn2)cs1 (stereo unspecified)	i	nt	nt	nt	nt
CCCC1C2CN(C(C)C)CC=C2C(C#N)=C(N)C1(C#N)C#N (stereo unspecified)	i	nt	i	i	76
COc1ccc2cnn(CCOc3ccccc3)c(=O)c2c1OC	i	nt	i	i	87
CCC1CCCCN1C(=O)CSc1nc2ccsc2c(=O)n1Cc1ccccc1 (stereo unspecified)	i	nt	i	i	58
SMILES	MPTP inh	Hep lipid drop	T cruzi repl	Redox H2O2 prof	L major viab
CCOC(=O)C1=C(C)N=c2s/c(=C3\C(=O)Nc4ccccc43)c(=O)n2C1c1ccc2c(c1)OCO2 (stereo unspecified)	i	59	i	i	i
CCN(CC)c1ccc2nc3ccccc3[n+](CC)c2c1	i	i	i	nt	nt
N#CC(c1ccc(O)cc1)N1CCN(C(C#N)c2ccc(O)cc2)CC1 (stereo unspecified)	i	nt	nt	nt	nt
CCN(CC)S(=O)(=O)c1cc(C(=O)N2CCc3ccccc32)ccc1Cl	i	i	i	i	75
CN1CCCN(S(=O)(=O)c2cccc(Cl)c2Cl)CC1	i	i	i	i	72
CN(CCCOc1ccccc1Br)Cc1ccccc1	i	i	i	i	i
O=C(Nc1ccc(N2CCOCC2)cc1)c1csc([C@@H]2C[C@H](O)[C@@H](CO)O2)n1	i	nt	nt	nt	nt
